Assay results: ChEMBL document CHEMBL4316638, “Bioactive Meroterpenoids and Isocoumarins from the Mangrove-Derived Fungus Penicillium sp. TGM112” (J Nat Prod, 2019)
In brackets after ≈: the same amount, converted by molar mass. Activity calls are given as the source filed them. The calls are words filed in the database; no cut-off is given here.

How the values were obtained:
RAW264.7 = test: Inhibition of LPS-induced nitric oxide production in mouse RAW264.7 cells preincubated for 30 mins followed by LPS-stimulation and measured after 24 hrs by Griess assay; assay type: functional, cell-based
Outline: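 RAW264.7 macrophages seeded at 50 000 cells/well and grown 24 h, then exposed to compound for 30 min at 37 °C before LPS (100 ng/mL) co-incubation for 24 h. Nitrite in supernatant measured by Griess reagent (10 min mixing), absorbance 540 nm. Compounds from 10 mM DMSO stocks; final DMSO ≤0.1%. Dexamethasone positive control. Triplicate runs; IC50 calculated.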

Helicoverpa armigera = test: Insecticidal activity against Helicoverpa armigera hubner measured every other day for 8 days starting from 2 days post dosing; assay type: functional, organism-based
Outline: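 Neonate H. armigera larvae fed artificial diet dosed with serial dilutions of compound (1 mg/mL in DMSO) at 200, 100, 50, 25 and 12.5 μL/well in six-well plates; three groups of three larvae, 3 replicates per treatment. Held at 25 ± 1 °C, 80% relative humidity. Dead larvae counted on days 2, 4, 6, 8. DMSO negative, azadirachtin positive, plain diet blank controls.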

Caenorhabditis elegans = test: Insecticidal activity against Caenorhabditis elegans measured at 12 […]; assay type: functional, organism-based
Outline: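 L1 C. elegans (30−40 worms/well) in S medium with E. coli OP50 and chloramphenicol, exposed to compound at 40, 20, 10, 5, 1 and 0 μg/mL diluted in filter-sterilized M-9; 3 replicates per treatment. Plates sealed, kept at 24 °C for 60 h in the dark; dead larvae counted at 12, 24, 36, 48, 60. M-9 negative control, levamisole 1 mg/mL positive control.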

A549 = test: Cytotoxicity against human A549 cells measured after 7 days by MTT assay; assay type: functional, cell-based
HeLa = test: Cytotoxicity against human HeLa cells measured after 7 days by MTT assay; assay type: functional, cell-based
HepG2 = test: Cytotoxicity against human HepG2 cells measured after 7 days by MTT assay; assay type: functional, cell-based
Escherichia coli = test: Antibacterial activity against Escherichia coli ATCC 25922 by microplate assay; assay type: functional, organism-based
Staphylococcus aureus [1] = test: Antibacterial activity against Staphylococcus aureus ATCC 25923 by microplate assay; assay type: functional, organism-based
Staphylococcus aureus [2] = test: Antibacterial activity against methicillin-resistant Staphylococcus aureus ATCC 33591 by microplate assay; assay type: functional, organism-based
Outline: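 MRSA (ATCC 33591) was one strain in a panel of six pathogenic bacteria: four general and two marine Vibrio. Assayed by the microplate method, with ciprofloxacin as positive control.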

Bacillus cereus = test: Antibacterial activity against Bacillus cereus ATCC 11778 by microplate assay; assay type: functional, organism-based
Vibrio parahaemolyticus = test: Antibacterial activity against Vibrio parahaemolyticus ATCC 17802 by microplate assay; assay type: functional, organism-based
Vibrio alginolyticus = test: Antibacterial activity against Vibrio alginolyticus ATCC 17749 by microplate assay; assay type: functional, organism-based; conditions: NBRC 15630 = ATCC 17749

With `C=C1[C@@]23C(=O)O[C@H](C)[C@]24O[C@@]2(C(=C)[C@]5(C=CC(=O)OC5(C)C)C[C@@H](O)[C@]32C)[C@H](O)[C@@]1(C)OC4=O` the inhibition (RAW264.7) was “inactive”, the IC50 (Helicoverpa armigera) was 200 µg/mL (≈ 423 µM) and the EC50 (Caenorhabditis elegans) was 9.9 µg/mL (≈ 21 µM). The Activity (A549) was “inactive”, the Activity (HeLa) was “inactive” and the Activity (HepG2) was “inactive”. The Activity (Escherichia coli) was “inactive”, the Activity (Staphylococcus aureus [1]) was “inactive” and the Activity (Staphylococcus aureus [2]) was “inactive”. The Activity (Bacillus cereus) was “inactive”, the Activity (Vibrio parahaemolyticus) was “inactive” and the Activity (Vibrio alginolyticus) was “inactive”.

`C=C1[C@]2(CCC(=O)OC2(C)C)C[C@@H](OC(=O)/C(C)=C\C)[C@]2(C)[C@]34C(=O)O[C@H](C)[C@]35O[C@]12[C@H](OC(C)=O)[C@@](C)(OC5=O)C4=O` was tested, and the inhibition (RAW264.7) was “inactive”, the IC50 (Helicoverpa armigera) was 200 µg/mL (≈ 333 µM) and the EC50 (Caenorhabditis elegans) was 9.4 µg/mL (≈ 15.7 µM). The Activity (A549) was “inactive”, the Activity (HeLa) was “inactive” and the Activity (HepG2) was “inactive”. The Activity (Escherichia coli) was “inactive”, the Activity (Staphylococcus aureus [1]) was “inactive” and the Activity (Staphylococcus aureus [2]) was “inactive”. For the same compound, the Activity (Bacillus cereus) was “inactive”, the Activity (Vibrio parahaemolyticus) was “inactive” and the Activity (Vibrio alginolyticus) was “inactive”.
